{"source": "ChEMBL document CHEMBL1123247", "about": "“Nucleoside conjugates. 7. Synthesis and antitumor activity of 1-beta-D-arabinofuranosylcytosine conjugates of ether lipids” (J Med Chem, 1986)", "key": {"L1210 [1]": {"tested_on": "L1210", "test": "Antitumor activity was determined against the ip implanted L1210 leukemia in mice by range in survival days at 200 mg/kg (treatment of 1qd schedule) dosage; Range is 14-23", "type": "functional, Mus musculus", "details": "route intraperitoneal", "how_it_was_run": "(§1)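 DBA/2J mice, 23-28 g, in groups of 6, were inoculated ip with 1×10^6 L1210 cells on day 0. Dosing was ip starting 24 h later on the stated daily schedules. Conjugates were given as sonicated solutions and reference prodrugs as suspensions in 0.9% NaCl with 0.5% Tween-80. Mice were observed daily until death or 45 days. Median survival T/C was calculated from survivors per NCI protocols.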"}, "L1210 [2]": {"tested_on": "L1210", "test": "Antitumor activity against the ic implanted L1210 lymphoid leukemia in mice expressed as optimal dose (1 qd treatment schedule) required to produce greatest increase in life span was determined", "type": "functional, Mus musculus", "how_it_was_run": "(§2)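 DBA/2J mice, groups of 6 (26-32 g), got 1 × 10^5 L1210 cells ic on day 0. Dosing was ip starting 24 h later, as a sonicated solution or suspension in 0.9% NaCl with 0.5% Tween-80, over a wide dose range. Mice were followed daily until death. Median survival T/C was taken from survivors per NCI protocols, and ILS = (T/C − 1) × 100. Active range means doses giving ILS ≥25%; optimal dose means greatest ILS.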"}, "L1210 [3]": {"tested_on": "L1210", "test": "Antitumor activity against the ip implanted L1210 leukemia in mice expressed as optimal dose (1 qd treatment schedule) required to produce greatest increase in life span was determined", "type": "functional, Mus musculus", "how_it_was_run": "(§3)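 DBA/2J mice, groups of 6 (23-28 g), were inoculated ip with 1 × 10^6 L1210 cells on day 0. Dosing was ip from 24 h, in 0.9% NaCl with 0.5% Tween-80 (sonicated solution or suspension). Mice were observed daily until death or day 45. Median survival T/C followed NCI protocols, and ILS = (T/C − 1) × 100. Active range means doses giving ILS ≥25%; optimal dose means greatest ILS.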"}, "L1210 [4]": {"tested_on": "L1210", "test": "Antitumor activity was determined against the ic implanted L1210 lymphoid leukemia in mice by range in survival days at 300 mg/kg (1 qd treatment schedule) dosage; Range is 14-18", "type": "functional, Mus musculus"}, "L1210 [5]": {"tested_on": "L1210", "test": "Antitumor activity was determined against the ip implanted L1210 leukemia in mice by change in […] at 200 mg/kg (treatment of 1qd schedule) dosage", "type": "functional, Mus musculus", "details": "route intraperitoneal", "how_it_was_run": "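DBA/2J mice, 6 per group (wt 23-28 g), inoculated ip with 1×10^6 L1210 cells on day 0. Treatment was given ip in 0.9% NaCl with 0.5% Tween-80, starting 24 h later. Weight change was taken on day 8. Mice were observed daily until death or 45 days. Median survival T/C and %ILS = (T/C − 1) × 100 came from survivors per NCI protocols, and 45-day survivors were counted.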"}, "L1210 [6]": {"tested_on": "L1210", "test": "Antitumor activity was determined against the ip implanted L1210 leukemia in mice by percent median survival rate (treated/control) at 200 mg/kg (treatment of 1qd schedule) dosage; 19.5/7.0", "type": "functional, Mus musculus", "details": "route intraperitoneal", "how_it_was_run": "as §1"}, "L1210 [7]": {"tested_on": "L1210", "test": "Antitumor activity against ip implanted L1210 leukemia in mice expressed as active dose range (1 qd treatment schedule) required to produce increase in life span by >25% was determined; Range is 100-250", "type": "functional, Mus musculus", "how_it_was_run": "as §3"}, "L1210 [8]": {"tested_on": "L1210", "test": "Antitumor activity was determined against the ip implanted L1210 leukemia in mice by 45-day survivors in mice at 200 mg/kg (treatment of 1qd schedule) dosage", "type": "functional, Mus musculus", "details": "route intraperitoneal", "how_it_was_run": "(§4)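 DBA/2J mice in groups of 6 (wt 23-28 g) were inoculated ip with 1×10^6 L1210 cells on day 0. Dosing was ip from 24 h, in 0.9% NaCl with 0.5% Tween-80 (conjugates sonicated), across a range of doses. Mice were observed daily until death or 45 days. Median T/C was computed from survivors per NCI protocols, and ILS = (T/C − 1)×100.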"}, "L1210 [9]": {"tested_on": "L1210", "test": "Antitumor activity was determined against the ic implanted L1210 lymphoid leukemia in mice by percent increase in life span at 300 mg/kg (1 qd treatment schedule) dosage", "type": "functional, Mus musculus", "how_it_was_run": "as §2"}, "L1210 [10]": {"tested_on": "L1210", "test": "Antitumor activity was determined against the ip implanted L1210 leukemia in mice by percent increase in life span at 200 mg/kg (treatment of 1qd schedule) dosage", "type": "functional, Mus musculus", "details": "route intraperitoneal", "how_it_was_run": "as §4"}, "P388 [11]": {"tested_on": "P388", "test": "Antitumor activity was determined against the ip implanted P388 leukemia in mice by percent median survival rate (treated/control) at 200 mg/kg (1 qd treatment schedule) dosage; >45.0/12.0", "type": "functional, Mus musculus", "details": "route intraperitoneal"}, "P388 [12]": {"tested_on": "P388", "test": "Antitumor activity was determined against the ip implanted P388 leukemia in mice by 45-day survivors in mice at 200 mg/kg (1 qd treatment schedule) dosage", "type": "functional, Mus musculus", "details": "route intraperitoneal", "how_it_was_run": "(§5)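 DBA/2J mice, 23-33 g, in groups of 6, were inoculated ip with 1×10^6 P388 cells on day 0. Dosing was ip from 24 h on the stated schedules, in 0.9% NaCl with 0.5% Tween-80 (sonicated solution or suspension). Survival was followed daily until death or 45 days. Median T/C was calculated from survivors per NCI protocols, with ILS = (T/C − 1) × 100.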"}, "P388 [13]": {"tested_on": "P388", "test": "Antitumor activity against ip implanted P388 leukemia in mice expressed as active dose range (1 qd treatment schedule) required to produce increase in life span by >25% was determined; Range is 200-300", "type": "functional, Mus musculus", "how_it_was_run": "(§6)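 P388 leukemia: 1 × 10^6 cells were given ip on day 0 to DBA/2J mice, groups of 6 (23-33 g). Treatment was ip from 24 h after inoculation, vehicle 0.9% NaCl with 0.5% Tween-80. Mice were observed daily until death or 45 days. Median survival T/C was calculated from survivors per NCI protocols, and ILS = (T/C − 1) × 100. Active range means doses giving ILS ≥25%; optimal dose means greatest ILS.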"}, "P388 [14]": {"tested_on": "P388", "test": "Antitumor activity was determined against the ip implanted P388 leukemia in mice by change in […] at 200 mg/kg (1 qd treatment schedule) dosage", "type": "functional, Mus musculus", "details": "route intraperitoneal", "how_it_was_run": "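P388 leukemia, 1×10^6 cells implanted ip on day 0 into DBA/2J mice, groups of 6 (wt 23-33 g). Dosing ip started 24 h post-inoculation, vehicle 0.9% NaCl containing 0.5% Tween-80. Animals were observed daily until death or 45 days. Outputs were weight change, median survival T/C from survivors per NCI protocols, and %ILS = (T/C − 1) × 100.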"}, "P388 [15]": {"tested_on": "P388", "test": "Antitumor activity was determined against the ip implanted P388 leukemia in mice by range in survival days at 200 mg/kg (1 qd treatment schedule) dosage; Range is 24->45", "type": "functional, Mus musculus", "details": "route intraperitoneal"}, "P388 [16]": {"tested_on": "P388", "test": "Antitumor activity was determined against the ip implanted P388 leukemia in mice by percent increase in life span at 200 mg/kg (1 qd treatment schedule) dosage", "type": "functional, Mus musculus", "details": "route intraperitoneal", "how_it_was_run": "as §5"}, "P388 [17]": {"tested_on": "P388", "test": "Antitumor activity against the ip implanted P388 leukemia in mice expressed as optimal dose (1 qd treatment schedule) required to produce greatest increase in life span was determined", "type": "functional, Mus musculus", "how_it_was_run": "as §6"}, "L1210 [18]": {"tested_on": "L1210", "test": "Antitumor activity was determined against the ic implanted L1210 lymphoid leukemia in mice by change in body weight at 300 mg/kg (1 qd treatment schedule) dosage"}, "L1210 [19]": {"tested_on": "L1210", "test": "Antitumor activity was determined against the ic implanted L1210 lymphoid leukemia in mice by median survival time at 300 mg/kg (1 qd treatment schedule) dosage; 14.5/7.0"}}}
{"compound": "CCCCCCCCCCCCCCCC(=O)Nc1ccn([C@@H]2O[C@H](CO)[C@@H](O)[C@@H]2O)c(=O)n1", "values": [{"measurement": "Range", "setting": "L1210 [1]", "value": 14}, {"measurement": "Optimal dose", "setting": "L1210 [2]", "value": 300, "unit": "mg"}, {"measurement": "Optimal dose", "setting": "L1210 [3]", "value": 200, "unit": "mg/kg/day"}, {"measurement": "Range", "setting": "L1210 [4]", "value": 14}, {"measurement": "Weight change", "setting": "L1210 [5]", "value": -0.5, "unit": "g mouse-1"}, {"measurement": "median survival time", "setting": "L1210 [6]", "value": 19.5, "unit": "days"}, {"measurement": "Active dose range", "setting": "L1210 [7]", "value": 100, "unit": "mg/kg/day"}, {"measurement": "Survivors", "setting": "L1210 [8]", "value": 0}, {"measurement": "ILS", "setting": "L1210 [9]", "value": 107}, {"measurement": "ILS", "setting": "L1210 [10]", "value": 179}, {"measurement": "T/C", "setting": "P388 [11]", "value": ">45", "unit": "%"}, {"measurement": "Survivors", "setting": "P388 [12]", "value": 5}, {"measurement": "Active dose range", "setting": "P388 [13]", "value": 200, "unit": "mg/kg/day"}, {"measurement": "Weight change", "setting": "P388 [14]", "value": 0.75, "unit": "g mouse-1"}, {"measurement": "Range", "setting": "P388 [15]", "value": 24}, {"measurement": "ILS", "setting": "P388 [16]", "value": ">275"}, {"measurement": "Optimal dose", "setting": "P388 [17]", "value": 200, "unit": "mg"}, {"measurement": "Weight change", "setting": "L1210 [18]", "value": -2.04, "unit": "g mouse-1"}, {"measurement": "median survival time", "setting": "L1210 [19]", "value": 14.5, "unit": "days"}]}
